{"data": "Measured values of several laboratories", "observed": "cell growth or viability", "note": "Lines come from different studies, so protocols differ."}
{"SMILES": "CC(=NN=c1sc(N=Nc2ccc(C)cc2)c(C)n1C)c1c(O)c2ccccc2oc1=O", "cell line": "human Skin fibroblast", "technique": "MTT", "time": "48 h", "IC50 [µM]": "> 100"}
{"SMILES": "COc1cccc2c1C(=O)c1c(O)c3c(c(O)c1C2=O)C[C@@](O)(C(=O)CO)C[C@@H]3O[C@H]1C[C@H](N)[C@H](O)[C@H](C)O1", "cell line": "U373 MG", "technique": "SRB", "IC50 [µM]": 0.88}
{"SMILES": "COc1cc([C@@H]2c3cc4c(cc3[C@@H](O[C@@H]3O[C@@H]5CO[C@@H](C)O[C@H]5[C@H](O)[C@H]3O)[C@H]3COC(=O)[C@H]23)OCO4)cc(OC)c1O", "cell line": "human Skin fibroblast", "time": "48 h", "IC50 [µM]": 5}
{"SMILES": "CCOC(=O)c1sc(=NN=C(C)c2c(O)c3ccccc3oc2=O)[nH]c1C", "cell line": "human Skin fibroblast", "technique": "MTT", "time": "48 h", "IC50 [µM]": "> 100"}
{"SMILES": "O=C(O)c1ccc2c(c1)nc(Nc1cccc(Cl)c1)c1ccncc12", "cell line": "HD-MB03", "IC50 [µM]": 0.501}
{"SMILES": "CCn1c(-c2nnc(NC(=O)c3cc4c([nH]c5ccccc54)c(-c4ccc(C)cc4)n3)s2)cc2ccccc21", "cell line": "BT-474", "technique": "MTT", "time": "72 h", "IC50 [µM]": 19.5}
{"SMILES": "CCOC(=O)c1sc(=NN=C(C)c2c(O)c3ccccc3oc2=O)n(CC)c1C", "cell line": "human Skin fibroblast", "technique": "MTT", "time": "48 h", "IC50 [µM]": "> 100"}
{"SMILES": "O=C(NCc1ccc(CO)cc1)c1c[nH]c2ccc(Cl)cc12", "cell line": "SK-N-BE", "technique": "MTT", "IC50 [µM]": 15}
{"SMILES": "COc1cc(-c2nc(C(=O)Nc3nnc(-c4cc5ccccc5n4C)s3)cc3c2[nH]c2ccccc23)cc(OC)c1OC", "cell line": "BT-474", "technique": "MTT", "time": "72 h", "IC50 [µM]": 9.15}
{"SMILES": "O=C(N/N=C/c1c(O)ccc2ccccc12)c1cc(-c2ccc3ccccc3c2)n[nH]1", "cell line": "WM278", "technique": "MTS", "time": "72 h", "IC50 [µM]": 6.1}
{"SMILES": "CC[C@]1(O)C[C@H]2CN(CCc3c([nH]c4ccccc34)[C@@](C(=O)OC)(c3cc4c(cc3OC)N(C=O)[C@H]3[C@@](O)(C(=O)OC)[C@H](OC(C)=O)[C@]5(CC)C=CCN6CC[C@]43[C@@H]65)C2)C1", "cell line": "KB 3-1", "technique": "MTT", "IC50 [µM]": 0.00744}
{"SMILES": "COc1cc(Nc2nccc(-c3cnn4nc(OC)ccc34)n2)cc(C(F)(F)F)c1", "cell line": "NCI-H1563", "technique": "ATP luminescence", "IC50 [µM]": "> 3"}
{"SMILES": "COc1cccc2c1C(=O)c1c(O)c3c(c(O)c1C2=O)C[C@@](O)(C(=O)CO)C[C@@H]3O[C@H]1C[C@H](N)[C@H](O)[C@H](C)O1", "cell line": "human Skin fibroblast", "technique": "MTT", "time": "48 h", "IC50 [µM]": 0.16}
{"SMILES": "Cn1c(-c2nnc(NC(=O)c3cc4c([nH]c5ccccc54)c(-c4ccc(F)cc4)n3)s2)cc2ccccc21", "cell line": "BT-474", "technique": "MTT", "time": "72 h", "IC50 [µM]": 18.4}
{"SMILES": "C[C@H]1Oc2cc(cnc2N)-c2c(nn(C)c2C#N)CN(C)C(=O)c2ccc(F)cc21", "cell line": "HD-MB03", "time": "7 days", "IC50 [µM]": "> 10"}
{"SMILES": "CCn1c(=O)c(-c2ccc(-c3cncs3)cc2Cl)cc2cnc(Nc3ccc(N4CCN(C)CC4)cc3)nc21", "cell line": "CFPAC-1", "technique": "MTT", "time": "24 h", "IC50 [µM]": 6.92}
{"SMILES": "CC(C)C[C@H](NC(=O)[C@H](Cc1ccccc1)NC(=O)c1cnccn1)B(O)O", "cell line": "T84", "technique": "ATP luminescence", "IC50 [µM]": 0.018}
{"SMILES": "O=C(Nc1nnc(-c2cc3ccccc3[nH]2)s1)c1cc2c([nH]c3ccccc32)c(-c2ccc(F)cc2)n1", "cell line": "BT-474", "technique": "MTT", "time": "72 h", "IC50 [µM]": 9.2}
{"SMILES": "Cc1cc2c(F)c(Oc3ncnn4cc(OC[C@@H](C)O)c(C)c34)ccc2[nH]1", "cell line": "HD-MB03", "time": "7 days", "IC50 [µM]": "> 10"}
{"SMILES": "CC[C@H](C)[C@@H]([C@@H](CC(=O)N1CCC[C@H]1[C@H](OC)[C@@H](C)C(=O)N[C@@H](Cc1ccccc1)C(=O)O)OC)N(C)C(=O)[C@@H](NC(=O)[C@@H](NC)C(C)C)C(C)C", "cell line": "M21", "technique": "MTT", "time": "72 h", "IC50 [µM]": "> 1"}
{"SMILES": "Nc1nc2[nH]cc(CCc3ccc(C(=O)N[C@@H](CCC(=O)O)C(=O)O)cc3)c2c(=O)[nH]1", "cell line": "MB002", "time": "7 days", "IC50 [µM]": 0.0635}
{"SMILES": "Oc1ccc(Nc2nc(-c3ccc(Cl)cc3)cs2)cc1", "cell line": "WM278", "technique": "MTS", "time": "24 h", "IC50 [µM]": 20}
{"SMILES": "CN(C)c1ccc2cc(C(=O)N[C@@H](CCCNC(=N)CCl)C(=O)NCc3ccccc3)ccc2c1", "cell line": "S-180", "time": "48 h", "IC50 [µM]": 8.4}
{"SMILES": "CC1(C)CCC(CN2CCN(c3ccc(C(=O)NS(=O)(=O)c4ccc(NCC5CCOCC5)c([N+](=O)[O-])c4)c(Oc4cnc5[nH]ccc5c4)c3)CC2)=C(c2ccc(Cl)cc2)C1", "cell line": "MB002", "time": "7 days", "IC50 [µM]": "> 10"}
{"SMILES": "CCn1c(C)c(N=Nc2ccccc2)sc1=NN=C(C)c1c(O)c2ccccc2oc1=O", "cell line": "human Skin fibroblast", "technique": "MTT", "time": "48 h", "IC50 [µM]": "> 100"}
{"SMILES": "Cc1c(C(=O)Nc2ccc(N3C[C@@H](C)O[C@@H](C)C3)nc2)cccc1-c1ccc(OC(F)(F)F)cc1", "cell line": "MB002", "time": "7 days", "IC50 [µM]": "> 10"}
{"SMILES": "CC(=NN=c1scc(-c2ccccc2)n1C)c1c(O)c2ccccc2oc1=O", "cell line": "human Skin fibroblast", "technique": "MTT", "time": "48 h", "IC50 [µM]": "> 100"}
{"SMILES": "COc1cccc(OCCCN)c1-c1cc(Nc2cnc(C#N)cn2)n[nH]1", "cell line": "MB002", "time": "7 days", "IC50 [µM]": 0.0263}
{"SMILES": "CC(=NN=C1NC(=O)C(C)S1)c1c(O)c2ccccc2oc1=O (stereo not shown)", "cell line": "human Skin fibroblast", "technique": "MTT", "time": "48 h", "IC50 [µM]": "> 100"}
{"SMILES": "CCC(=O)N1CCN(c2ccc(-n3c(=O)ccc4cnc5ccc(-c6cnc7ccccc7c6)cc5c43)cc2C(F)(F)F)CC1", "cell line": "MB002", "time": "7 days", "IC50 [µM]": 0.0154}
{"SMILES": "CC(=NN=c1[nH]c(C)c(N=Nc2ccccc2)s1)c1c(O)c2ccccc2oc1=O", "cell line": "human Skin fibroblast", "technique": "MTT", "time": "48 h", "IC50 [µM]": "> 100"}
